Measured values from ChEMBL document CHEMBL1147882, “In vitro efficiency of new acridyl derivatives against Plasmodium falciparum” (Bioorg Med Chem, 2007).

Tests used:
Type in all cases: functional, organism-based
Plasmodium falciparum [1] = assay: Antimalarial activity against chloroquine-resistant Plasmodium falciparum Bre1 by hypoxanthine uptake
Outline: (§1)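 Synchronous parasites diluted in A-positive human erythrocytes with RPMI 1640 + 10% human serum, 25 mM HEPES, 25 mM NaHCO₃, to 0.2 parasitemia and 1.5 hematocrit. Added to wells predosed with drug, 0.06 to 200 µM in triplicate. 1 µCi [³H]hypoxanthine per well, 42 h at 37 °C. Incorporated radioactivity counted by scintillation. IC50 from non-linear regression of log-dose/response versus drug-free controls.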

Plasmodium falciparum [2] = assay: Antimalarial activity against chloroquine-resistant Plasmodium falciparum W2 by hypoxanthine uptake; outline: as §1
Plasmodium falciparum [3] = assay: Antimalarial activity against chloroquine-resistant Plasmodium falciparum FCR3 by hypoxanthine uptake; outline: as §1
Plasmodium falciparum [4] = assay: Antimalarial activity against chloroquine-sensitive Plasmodium falciparum 3D7 by hypoxanthine uptake; outline: as §1

Compound	IC50 (Plasmodium falciparum [1])	IC50 (Plasmodium falciparum [2])	IC50 (Plasmodium falciparum [3])	IC50 (Plasmodium falciparum [4])
COc1ccc2nc3cc(Cl)ccc3c(NCCCCCCNC(=O)CCNC(=O)CCNC(=O)C(N)CCCNC(=N)N)c2c1 (configuration not stated)	860 nM	940 nM	860 nM	3320 nM
COc1ccc2nc3cc(Cl)ccc3c(NCCCCCCNC(=O)CCN)c2c1	1260 nM	1250 nM	1250 nM	910 nM
COc1ccc2nc3cc(Cl)ccc3c(NCCCCCCN)c2c1	170 nM	180 nM	200 nM	130 nM
N=C(N)NCCCC(N)C(=O)NCC(=O)NCCCCCCCC(=O)Nc1c2ccccc2nc2ccccc12 (configuration not stated)	28700 nM	30500 nM	27200 nM	27100 nM
COc1ccc2nc3cc(Cl)ccc3c(NCCCCCCNC(=O)CCCN)c2c1	180 nM	570 nM	540 nM	190 nM
COc1ccc2nc3cc(Cl)ccc3c(NCCCCCCNC(=O)CCCNC(=O)CN)c2c1	620 nM	830 nM	810 nM	890 nM
COc1ccc2nc3cc(Cl)ccc3c(NCCCCCCNC(=O)CCCNC(=O)CNC(=O)C(N)CCCNC(=N)N)c2c1 (configuration not stated)	500 nM	820 nM	670 nM	840 nM
N=C(N)NCCCC(N)C(=O)NCC(=O)NCCCCCCNC(=O)c1c2ccccc2nc2ccccc12 (configuration not stated)	47600 nM	43600 nM	42500 nM	42000 nM
